Data on ten molecules can be found in ChEMBL document CHEMBL1123059, “2-(beta-Arylethylamino)- and 4-(beta-arylethylamino)quinazolines as phosphodiesterase inhibitors” (J Med Chem, 1985).

Experiment [1] deals with cAMP phosphodiesterase (Bos taurus). The experiment in a line: Inhibition of bovine heart cAMP-phosphodiesterase.
For experiment [2], the system named is cAMP phosphodiesterase (Bos taurus). The experiment in a line: Ratio of Ki/Km for inhibition of bovine heart cAMP-phosphodiesterase.
The species entered for experiment [3] is Cavia porcellus. Kind of experiment: Percentage relaxation of guinea pig tracheal preparation relative to papaverine at 84 uM. In kind it is functional, Trachea. A digest of the protocol: (§1)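 Spiral trachea strips from female Hartley guinea pigs (300-500 g) were held in Krebs-Henseleit at 37 °C under 95% O2/5% CO2. Cumulative doses of the hydrochloride salt were given, then papaverine 10 μg/mL as the supramaximal reference. Relaxation at the stated concentration is given as % of papaverine maximum, with vehicle-corrected controls.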

The species entered for experiment [4] is Cavia porcellus. The experiment in a line: Relaxation in guinea pig tracheal preparation relative to papaverine, range 33.1-91.2. The settings on record: Trachea, read-out: ED50 (the source's name). In kind it is functional.
The species named for experiment [5] is Cavia porcellus. Kind of experiment: Percentage relaxation of guinea pig tracheal preparation relative to papaverine at 70 uM. In kind it is functional, Trachea. A digest of the protocol: as §1
The species named for experiment [6] is Cavia porcellus. The experiment in a line: Percentage relaxation of guinea pig tracheal preparation relative to papaverine at 98 uM. In kind it is functional, Trachea. A digest of the protocol:
as §1

For experiment [7], the target named is cAMP phosphodiesterase (Bos taurus). The experiment in a line: Inhibition of bovine heart cAMP-phosphodiesterase. This is another data set of the same source.
The species named for experiment [8] is Cavia porcellus. The experiment in a line: Relaxation in guinea pig tracheal preparation relative to papaverine, range 162-589. In kind it is functional. The settings on record: Trachea, read-out: ED50 (the source's name).
For experiment [9], the species on record is Cavia porcellus. The experiment in a line: Percentage relaxation of guinea pig tracheal preparation relative to papaverine at 42 uM. In kind it is functional, Trachea. A digest of the protocol:
as §1

For experiment [10], the species on record is Cavia porcellus. The experiment in a line: Relaxation in guinea pig tracheal preparation relative to papaverine, range 52.5-75.9. In kind it is functional. Conditions: Trachea, read-out: ED50 (the source's name).
For experiment [11], the species on record is Cavia porcellus. Kind of experiment: Relaxation in guinea pig tracheal preparation relative to papaverine, range 63.1-79.4. In kind it is functional. The settings on record: Trachea, read-out: ED50 (the source's name).
The species named for experiment [12] is Cavia porcellus. The experiment in a line: Relaxation in guinea pig tracheal preparation relative to papaverine. In kind it is functional. Conditions: Trachea, read-out: ED50 (the source's name).
For experiment [13], the species on record is Cavia porcellus. The experiment in a line: Percentage relaxation of guinea pig tracheal preparation relative to papaverine at 20 uM. In kind it is functional, Trachea. The gist of the method:
as §1

For `CCN(CC)c1nc(NCC(O)c2cccc(O)c2)nc2cc(OC)c(OC)cc12` (stereo not drawn), the IC50 in experiment [1] turned out to be 295 µM. In addition, in experiment [2], the Ratio was found to be 1.15. Besides, in the experiment filed under Cavia porcellus [3], the Max relaxation was 11.5%.

In turn, `CCN(CC)c1nc(NCC(O)c2ccccc2)nc2cc(OC)c(OC)cc12` (stereo not drawn) yielded an IC50 in experiment [1] of 328 µM. Also, in [2], the Ratio turned out to be 1.88. Moreover, in the experiment listed under Cavia porcellus [4], the EC50 stood at 49 µM.

`CCN(CC)c1nc(NCCc2ccccc2)c2cc(OC)c(OC)cc2n1` came in with an IC50 in [1] of 16 µM. The Ratio in [2] was found to be 0.107. In the experiment listed under Cavia porcellus [5], this molecule returned a Max relaxation of 29%.

For `CCN(CC)c1nc(NCC(O)c2ccccc2)c2cc(OC)c(OC)cc2n1` (stereo not drawn), in experiment [2], the Ratio is 0.64. In the experiment listed under Cavia porcellus [6], this molecule showed a Max relaxation of 46%. This molecule also showed an IC50 in experiment [7] of 350 µM.

Turning to `CCN(CC)c1nc(NCCc2ccccc2)nc2cc(OC)c(OC)cc12`, the Ratio in experiment [2] worked out at 0.054. Besides, the EC50 in the experiment filed under Cavia porcellus [8] was determined as 234 µM. Moreover, in experiment [7], the IC50 amounted to 87 µM.

As for `CCN(CC)c1nc(NCC(O)c2ccc(O)c(CO)c2)nc2cc(OC)c(OC)cc12.Cl` (stereo not drawn), the IC50 in experiment [1] turned out to be 339 µM. For the same molecule, in [2], the Ratio is 0.69. Moreover, the Max relaxation in the experiment listed under Cavia porcellus [9] came out at 36%.

For `CCN(CC)c1nc(NCC(O)c2ccc(O)c(CO)c2)c2cc(OC)c(OC)cc2n1.Cl` (stereo not drawn), in experiment [2], the Ratio amounted to 0.81. Moreover, the EC50 in the experiment filed under Cavia porcellus [10] was found to be 63.1 µM. For the same molecule, the IC50 in [7] came to 428 µM.

For `Cn1c(=O)c2nc[nH]c2n(C)c1=O` [THEOPHYLLINE], the EC50 in the experiment filed under Cavia porcellus [11] came out at 70.8 µM.

In experiment [1], `CCN(CC)c1nc(NCC(O)c2cc(O)cc(O)c2)nc2cc(OC)c(OC)cc12.Cl` (stereo not drawn) had an IC50 of 432 µM. Besides, the EC50 in the experiment listed under Cavia porcellus [12] came to 26.9 µM. In addition, in experiment [2], the Ratio was 0.43.

In the case of `CCN(CC)c1nc(NCC(O)c2cccc(O)c2)c2cc(OC)c(OC)cc2n1.Cl` (stereo not drawn), the Ratio in [2] amounted to 0.73. Also, in [7], the IC50 turned out to be 610 µM. The molecule also registered a Max relaxation in the experiment filed under Cavia porcellus [13] of 28%.
